Assay results: ChEMBL document CHEMBL5705888, “Substrate specificity and inhibitors of LRRK2, a protein kinase mutated in Parkinson's disease” (Biochem J, 2009)
The source made the active and inactive calls. The calls are words filed in the database; no cut-off is given here.

Key:
[1] = molecular target: MAP kinase-activated protein kinase 2 (Homo sapiens) (UniProt P49137); test: Inhibition of MAPKAPK2 (unknown origin) at 1 uM incubated for 30 mins in presence of [gamma-33P]ATP by multidrop micro reagent based assay relative to control; values are per cent of control
[2] = molecular target: Serine/threonine-protein kinase pim-2 (Homo sapiens) (UniProt Q9P1W9); test: Inhibition of PIM2 (unknown origin) at 1 uM incubated for 30 mins in presence of [gamma-33P]ATP by multidrop micro reagent based assay relative to control; values are per cent of control
[3] = molecular target: 3-phosphoinositide-dependent protein kinase 1 (Homo sapiens) (UniProt O15530); test: Inhibition of PDK1 (unknown origin) at 1 uM incubated for 30 mins in presence of [gamma-33P]ATP by multidrop micro reagent based assay relative to control; values are per cent of control
[4] = molecular target: Homeodomain-interacting protein kinase 2 (Homo sapiens) (UniProt Q9H2X6); test: Inhibition of HIPK2 (unknown origin) at 1 uM incubated for 30 mins in presence of [gamma-33P]ATP by multidrop micro reagent based assay relative to control; values are per cent of control
[5] = molecular target: T1, Leucine-rich repeat serine/threonine-protein kinase 2 (Homo sapiens, UniProt Q5S007); test: Inhibition of LRRK2 in human HEK293 cells assessed as inhibition of ERM phosphorylation at 10 uM incubated for 1 hr using LRRKtide as substrate in presence of sunitinib by immunoblot analysis; assay type: cell-based
In short: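 SDS lysates were run on 4–12% gels and immunoblotted for ERM phosphorylation with pan-phospho-ERM antibody (1 μg/ml, with 10 μg/ml LRRKtide in blocking milk/TBST).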

[6] = molecular target: Leucine-rich repeat serine/threonine-protein kinase 2 (Mus musculus) (UniProt Q5S006); test: Inhibition of LRRK2 in mouse Swiss-3T3 cells at 10 uM using Nictide as substrate by immunoblot analysis; assay type: cell-based
[7] = molecular target: Leucine-rich repeat serine/threonine-protein kinase 2 (Homo sapiens, UniProt Q5S007, G2019S); test: Inhibition of GST-tagged LRRK2 G2019S mutant (1326 to 2527 residues) (unknown origin) in presence of ATP
[8] = molecular target: Leucine-rich repeat serine/threonine-protein kinase 2 (Homo sapiens, UniProt Q5S007, A2016T/G2019S); test: Inhibition of GST-tagged LRRK2 G2019S/A2016T mutant (1326 to 2527 residues) (unknown origin) in presence of ATP
[9] = molecular target: Misshapen-like kinase 1 (Homo sapiens) (UniProt Q8N4C8); test: Inhibition of MINK1 (unknown origin) at 0.1 uM incubated for 30 mins in presence of [gamma-33P]ATP by multidrop micro reagent based assay relative to control
[10] = molecular target: Myosin light chain kinase, smooth muscle (Homo sapiens) (UniProt Q15746); test: Inhibition of SmMLCK (unknown origin) at 0.1 uM incubated for 30 mins in presence of [gamma-33P]ATP by multidrop micro reagent based assay relative to control
In short: (§1)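 Single-concentration screen across a panel of 85 protein kinases. Activity is expressed as a percentage of control incubations run without inhibitor.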

[11] = molecular target: MAP kinase-interacting serine/threonine-protein kinase 1 (Homo sapiens) (UniProt Q9BUB5); test: Inhibition of MNK1 (unknown origin) at 10 uM incubated for 30 mins in presence of [gamma-33P]ATP by multidrop micro reagent based assay relative to control
In short: as §1

[12] = molecular target: Calcium/calmodulin-dependent protein kinase kinase 2 (Homo sapiens) (UniProt Q96RR4); test: Residual activity of CaMKKbeta (unknown origin) at 10 uM incubated for 30 mins in presence of [gamma-33P]ATP by multidrop micro reagent based assay relative to control
[13] = molecular target: T1, Leucine-rich repeat serine/threonine-protein kinase 2; test: Inhibition of LRRK2 (unknown origin) at 10 uM incubated for 30 mins in presence of [gamma-33P]ATP by multidrop micro reagent based assay relative to control
[14] = molecular target: MAP/microtubule affinity-regulating kinase 3 (Homo sapiens) (UniProt P27448); test: Inhibition of MARK3 (unknown origin) at 10 uM incubated for 30 mins in presence of [gamma-33P]ATP by multidrop micro reagent based assay relative to control; values are per cent of control
[15] = molecular target: Serine/threonine-protein kinase N2 (Homo sapiens) (UniProt Q16513); test: Inhibition of PRK2 (unknown origin) at 10 uM incubated for 30 mins in presence of [gamma-33P]ATP by multidrop micro reagent based assay relative to control
In short: as §1

[16] = molecular target: Mitogen-activated protein kinase 3 (Homo sapiens) (UniProt P27361); test: Inhibition of ERK1 (unknown origin) at 10 uM incubated for 30 mins in presence of [gamma-33P]ATP by multidrop micro reagent based assay relative to control; values are per cent of control
[17] = molecular target: Ribosomal protein S6 kinase beta-1 (Homo sapiens) (UniProt P23443); test: Residual activity of S6K1 (unknown origin) at 10 uM incubated for 30 mins in presence of [gamma-33P]ATP by multidrop micro reagent based assay relative to control
[18] = molecular target: Serine/threonine-protein kinase 26 (Homo sapiens) (UniProt Q9P289); test: Inhibition of MST4 (unknown origin) at 10 uM incubated for 30 mins in presence of [gamma-33P]ATP by multidrop micro reagent based assay relative to control
In short: as §1

[19] = molecular target: Mitogen-activated protein kinase 13 (Homo sapiens) (UniProt O15264); test: Residual activity of p38delta MAPK (unknown origin) at 10 uM incubated for 30 mins in presence of [gamma-33P]ATP by multidrop micro reagent based assay relative to control
[20] = molecular target: Dual specificity tyrosine-phosphorylation-regulated kinase 1A (Homo sapiens) (UniProt Q13627); test: Inhibition of DYRK1A (unknown origin) at 10 uM incubated for 30 mins in presence of [gamma-33P]ATP by multidrop micro reagent based assay relative to control; values are per cent of control
[21] = molecular target: Insulin receptor (Homo sapiens) (UniProt P06213); test: Inhibition of His-tagged IR (unknown origin) at 10 uM incubated for 30 mins in presence of [gamma-33P]ATP by multidrop micro reagent based assay relative to control
[22] = molecular target: Tyrosine-protein kinase SYK (Homo sapiens) (UniProt P43405); test: Inhibition of SYK (unknown origin) at 10 uM incubated for 30 mins in presence of [gamma-33P]ATP by multidrop micro reagent based assay relative to control; values are per cent of control
[23] = molecular target: Mitogen-activated protein kinase 9 (Homo sapiens) (UniProt P45984); test: Inhibition of JNK2 (unknown origin) at 10 uM incubated for 30 mins in presence of [gamma-33P]ATP by multidrop micro reagent based assay relative to control; values are per cent of control

T1 sequence (Q5S007 whole entry): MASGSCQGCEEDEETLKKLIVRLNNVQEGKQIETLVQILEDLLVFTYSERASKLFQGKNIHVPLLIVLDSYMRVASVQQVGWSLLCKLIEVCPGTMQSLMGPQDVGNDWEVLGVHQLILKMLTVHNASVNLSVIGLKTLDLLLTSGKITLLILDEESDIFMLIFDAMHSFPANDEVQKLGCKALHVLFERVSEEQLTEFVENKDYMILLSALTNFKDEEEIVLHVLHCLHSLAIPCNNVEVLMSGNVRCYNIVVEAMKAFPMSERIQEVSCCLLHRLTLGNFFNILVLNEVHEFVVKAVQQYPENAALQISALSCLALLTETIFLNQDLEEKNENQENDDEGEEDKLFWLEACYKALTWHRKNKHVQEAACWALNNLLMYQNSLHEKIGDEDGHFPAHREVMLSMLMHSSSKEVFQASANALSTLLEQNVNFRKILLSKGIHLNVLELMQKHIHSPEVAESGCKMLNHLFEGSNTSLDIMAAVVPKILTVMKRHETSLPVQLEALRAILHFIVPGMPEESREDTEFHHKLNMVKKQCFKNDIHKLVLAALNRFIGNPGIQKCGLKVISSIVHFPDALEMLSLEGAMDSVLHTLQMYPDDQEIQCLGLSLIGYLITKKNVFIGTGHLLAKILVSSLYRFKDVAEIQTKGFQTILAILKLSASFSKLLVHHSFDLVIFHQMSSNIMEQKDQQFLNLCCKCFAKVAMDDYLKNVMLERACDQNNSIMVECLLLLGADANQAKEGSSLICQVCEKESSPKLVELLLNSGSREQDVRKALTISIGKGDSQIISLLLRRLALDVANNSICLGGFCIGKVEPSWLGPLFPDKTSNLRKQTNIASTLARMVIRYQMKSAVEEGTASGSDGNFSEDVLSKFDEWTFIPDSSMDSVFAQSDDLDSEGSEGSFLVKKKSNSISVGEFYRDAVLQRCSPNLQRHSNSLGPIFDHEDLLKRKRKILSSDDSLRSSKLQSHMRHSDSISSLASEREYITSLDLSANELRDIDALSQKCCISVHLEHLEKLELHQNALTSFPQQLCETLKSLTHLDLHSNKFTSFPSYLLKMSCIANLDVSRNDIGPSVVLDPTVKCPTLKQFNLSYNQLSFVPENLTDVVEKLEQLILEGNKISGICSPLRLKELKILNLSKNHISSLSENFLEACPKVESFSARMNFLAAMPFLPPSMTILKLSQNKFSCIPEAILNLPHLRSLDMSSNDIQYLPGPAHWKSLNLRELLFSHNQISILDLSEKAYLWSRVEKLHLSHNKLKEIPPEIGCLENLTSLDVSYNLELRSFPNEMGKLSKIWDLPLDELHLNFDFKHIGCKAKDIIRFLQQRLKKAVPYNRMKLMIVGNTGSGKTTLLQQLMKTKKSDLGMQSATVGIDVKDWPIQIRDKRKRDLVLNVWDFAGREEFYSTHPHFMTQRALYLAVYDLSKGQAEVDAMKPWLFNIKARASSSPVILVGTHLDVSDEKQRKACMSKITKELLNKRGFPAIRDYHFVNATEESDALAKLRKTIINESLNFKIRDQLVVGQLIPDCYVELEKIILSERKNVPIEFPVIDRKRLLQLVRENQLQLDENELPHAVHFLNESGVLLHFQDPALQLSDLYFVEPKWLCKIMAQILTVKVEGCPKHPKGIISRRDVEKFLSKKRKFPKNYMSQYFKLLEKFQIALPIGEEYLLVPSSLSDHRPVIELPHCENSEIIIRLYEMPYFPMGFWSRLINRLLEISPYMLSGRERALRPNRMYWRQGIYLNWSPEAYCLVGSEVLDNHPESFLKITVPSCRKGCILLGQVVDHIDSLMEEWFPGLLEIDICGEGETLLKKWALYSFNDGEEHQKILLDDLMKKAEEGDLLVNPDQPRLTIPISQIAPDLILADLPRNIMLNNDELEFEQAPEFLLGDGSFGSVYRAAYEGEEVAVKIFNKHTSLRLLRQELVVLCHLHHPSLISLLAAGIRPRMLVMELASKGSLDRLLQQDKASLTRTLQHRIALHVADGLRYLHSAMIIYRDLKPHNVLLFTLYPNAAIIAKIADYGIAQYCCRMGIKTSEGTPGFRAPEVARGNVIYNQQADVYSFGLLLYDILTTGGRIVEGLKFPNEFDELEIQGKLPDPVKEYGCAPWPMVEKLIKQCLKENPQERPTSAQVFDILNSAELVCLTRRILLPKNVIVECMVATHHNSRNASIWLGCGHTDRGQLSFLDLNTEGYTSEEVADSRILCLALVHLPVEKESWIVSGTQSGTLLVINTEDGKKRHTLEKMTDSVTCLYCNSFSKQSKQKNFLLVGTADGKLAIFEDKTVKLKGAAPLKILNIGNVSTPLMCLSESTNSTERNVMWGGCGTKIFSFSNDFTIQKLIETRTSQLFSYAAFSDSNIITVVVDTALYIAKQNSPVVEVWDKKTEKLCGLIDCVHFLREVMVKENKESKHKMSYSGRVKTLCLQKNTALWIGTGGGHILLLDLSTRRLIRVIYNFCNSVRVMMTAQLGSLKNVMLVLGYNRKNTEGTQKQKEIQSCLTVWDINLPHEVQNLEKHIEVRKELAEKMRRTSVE
Chain of Misshapen-like kinase 1 (Homo sapiens) (Q8N4C8 whole entry, looked up): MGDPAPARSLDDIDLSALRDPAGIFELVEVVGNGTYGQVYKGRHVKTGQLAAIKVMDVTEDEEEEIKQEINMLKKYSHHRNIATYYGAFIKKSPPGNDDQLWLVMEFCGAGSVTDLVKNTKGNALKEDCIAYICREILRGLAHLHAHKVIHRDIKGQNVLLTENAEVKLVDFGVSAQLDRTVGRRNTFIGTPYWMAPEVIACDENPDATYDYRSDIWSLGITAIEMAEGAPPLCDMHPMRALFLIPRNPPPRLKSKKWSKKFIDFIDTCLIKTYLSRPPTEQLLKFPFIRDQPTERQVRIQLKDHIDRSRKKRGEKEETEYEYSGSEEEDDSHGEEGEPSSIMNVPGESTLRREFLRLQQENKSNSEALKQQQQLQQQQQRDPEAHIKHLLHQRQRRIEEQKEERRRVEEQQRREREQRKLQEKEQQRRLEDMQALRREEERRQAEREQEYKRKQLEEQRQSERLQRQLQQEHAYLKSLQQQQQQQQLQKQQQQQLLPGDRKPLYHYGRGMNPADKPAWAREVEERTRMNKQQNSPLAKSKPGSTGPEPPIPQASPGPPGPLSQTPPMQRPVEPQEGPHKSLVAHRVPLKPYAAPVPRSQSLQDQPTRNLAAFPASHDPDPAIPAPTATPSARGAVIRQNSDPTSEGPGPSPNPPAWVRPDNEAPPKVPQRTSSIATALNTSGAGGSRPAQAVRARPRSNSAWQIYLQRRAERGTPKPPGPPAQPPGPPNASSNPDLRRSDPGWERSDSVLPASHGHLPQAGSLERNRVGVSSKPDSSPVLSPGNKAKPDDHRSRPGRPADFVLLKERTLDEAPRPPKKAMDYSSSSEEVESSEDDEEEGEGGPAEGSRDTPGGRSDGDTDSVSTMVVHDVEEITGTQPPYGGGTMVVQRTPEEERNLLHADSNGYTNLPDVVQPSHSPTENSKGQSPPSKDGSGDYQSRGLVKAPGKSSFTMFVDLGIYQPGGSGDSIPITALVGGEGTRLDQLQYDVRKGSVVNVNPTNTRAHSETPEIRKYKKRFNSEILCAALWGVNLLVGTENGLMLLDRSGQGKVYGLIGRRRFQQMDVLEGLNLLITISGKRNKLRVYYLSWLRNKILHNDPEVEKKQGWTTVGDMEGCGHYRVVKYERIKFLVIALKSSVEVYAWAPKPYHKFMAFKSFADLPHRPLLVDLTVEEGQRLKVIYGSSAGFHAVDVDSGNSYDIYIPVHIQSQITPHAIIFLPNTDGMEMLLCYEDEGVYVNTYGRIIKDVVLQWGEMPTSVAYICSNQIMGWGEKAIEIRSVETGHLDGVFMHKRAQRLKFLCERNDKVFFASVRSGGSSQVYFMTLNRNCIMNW
Chain of Mitogen-activated protein kinase 13 (Homo sapiens) (O15264 whole entry): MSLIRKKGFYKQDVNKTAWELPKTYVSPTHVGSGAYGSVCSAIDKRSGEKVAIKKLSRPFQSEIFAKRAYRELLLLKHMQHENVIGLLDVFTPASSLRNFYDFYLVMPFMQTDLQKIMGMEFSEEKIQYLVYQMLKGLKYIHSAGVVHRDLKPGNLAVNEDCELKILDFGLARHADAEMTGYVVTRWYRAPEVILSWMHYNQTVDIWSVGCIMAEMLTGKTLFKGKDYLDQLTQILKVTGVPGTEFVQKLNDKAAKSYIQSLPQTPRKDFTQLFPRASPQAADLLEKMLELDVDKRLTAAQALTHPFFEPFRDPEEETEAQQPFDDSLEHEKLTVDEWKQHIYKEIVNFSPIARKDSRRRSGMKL
Chain of Leucine-rich repeat serine/threonine-protein kinase 2 (Homo sapiens, UniProt Q5S007, G2019S) (Q5S007 whole entry G2019S, the tested form may be a part): as the sequence (Q5S007 whole entry) above, with G2019S counted along it
Chain of Calcium/calmodulin-dependent protein kinase kinase 2 (Homo sapiens) (Q96RR4 2-588 limits assumed): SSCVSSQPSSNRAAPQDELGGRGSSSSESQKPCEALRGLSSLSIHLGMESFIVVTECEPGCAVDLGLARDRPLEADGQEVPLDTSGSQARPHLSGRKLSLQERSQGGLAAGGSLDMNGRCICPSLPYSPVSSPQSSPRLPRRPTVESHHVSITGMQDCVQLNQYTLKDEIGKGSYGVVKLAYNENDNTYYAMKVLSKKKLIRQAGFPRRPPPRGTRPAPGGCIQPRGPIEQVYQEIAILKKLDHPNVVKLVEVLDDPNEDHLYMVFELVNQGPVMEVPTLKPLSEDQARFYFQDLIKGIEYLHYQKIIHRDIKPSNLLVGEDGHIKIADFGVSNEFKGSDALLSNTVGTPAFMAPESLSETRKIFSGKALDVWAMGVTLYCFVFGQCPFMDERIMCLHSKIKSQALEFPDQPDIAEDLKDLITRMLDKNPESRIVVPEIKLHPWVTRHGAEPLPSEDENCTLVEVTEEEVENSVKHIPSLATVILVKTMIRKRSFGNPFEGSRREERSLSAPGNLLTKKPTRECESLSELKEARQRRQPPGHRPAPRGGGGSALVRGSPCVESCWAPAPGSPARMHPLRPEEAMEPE
Chain of Leucine-rich repeat serine/threonine-protein kinase 2 (Homo sapiens, UniProt Q5S007, A2016T/G2019S) (Q5S007 whole entry A2016T/G2019S, the tested form may be a part): as the sequence (Q5S007 whole entry) above, with A2016T, G2019S counted along it

Work on `CC1=C(C(=O)Nc2cc3cn[nH]c3cc2F)C(c2ccc(C(F)(F)F)cc2)CC(=O)N1` (stereo not drawn) yielded a residual activity [1] of 91%, a residual activity [2] of 106% and a residual activity [3] of 120%. The residual activity [4] was 104%, the inhibition [5] was “inactive” and the inhibition [6] was “inactive”.
For `Cc1cncc2cccc(S(=O)(=O)N3CCCNC[C@@H]3C)c12`, the IC50 [7] was 104 nM and the IC50 [8] was 3.3 µM.
Compound `CCN(CC)CCNC(=O)c1c(C)[nH]c(/C=C2\C(=O)Nc3ccc(F)cc32)c1C` has an inhibition [9] of 46% and an inhibition [10] of 49%.
`C[C@@H](N)[C@H]1CC[C@H](C(=O)Nc2ccncc2)CC1` was tested, and the inhibition [11] was 20%, the residual activity [12] was 102% and the inhibition [13] was 22%. The residual activity [14] was 105%, the inhibition [15] was 7% and the residual activity [16] was 92%. For the same compound, the residual activity [17] was 70%, the inhibition [18] was 67% and the residual activity [19] was 86%. The residual activity [20] was 96%, the inhibition [21] was 113% and the residual activity [22] was 94%. For the same compound, the residual activity [23] was 96%.
